Measurements reported in ChEMBL document CHEMBL4371012, “Development of Macrocyclic Peptides Containing Epoxyketone with Oral Availability as Proteasome Inhibitors” (J Med Chem, 2018).
Activity calls are given as the source filed them. The calls are words filed in the database; no cut-off is given here.

Columns and labels:
[1] = molecular target: T1, Proteasome Macropain subunit MB1 (Homo sapiens, UniProt P28074); experiment: Inhibition of human 20S proteasome chymotrypsin-like activity using Suc-Leu-Leu-Val-Tyr-AMC as substrate pretreated for 15 mins followed by substrate addition by fluorescence assay
T1 sequence (P28074 whole entry): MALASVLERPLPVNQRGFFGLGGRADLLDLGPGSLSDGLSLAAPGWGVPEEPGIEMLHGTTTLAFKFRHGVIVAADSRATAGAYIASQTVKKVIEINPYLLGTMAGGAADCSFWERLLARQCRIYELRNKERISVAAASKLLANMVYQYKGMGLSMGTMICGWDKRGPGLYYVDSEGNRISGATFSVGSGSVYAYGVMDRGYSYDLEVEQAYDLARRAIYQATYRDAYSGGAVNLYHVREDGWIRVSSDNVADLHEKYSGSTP

[2] = system: RPMI-8226; experiment: Antiproliferative activity against human RPMI8226 cells after 72 hrs by MTS assay; type: functional, cell-based; details: RPMI-8226, 72 h
[3] = system: MM1.S; experiment: Antiproliferative activity against human MM1S cells after 72 hrs by MTS assay; type: functional, cell-based
[4] = system: MV4-11; experiment: Antiproliferative activity against human MV4-11 cells after 72 hrs by MTS assay; type: functional, cell-based; details: MV4-11, 72 h
[5] = Metabolic stability in mouse liver microsomes assessed as parent compound remaining at 100 uM after 5 mins by LC-MS/MS analysis; type: ADME, Microsome; details: read-out: Stability
[6] = system: Mus musculus; experiment: In vivo inhibition of 20S proteasome chymotrypsin-like activity in Balb/c mouse blood at 100 mg/kg, po measured at 2 to 24 hrs post dose using LLVY-AMC as substrate by fluorescence assay; type: functional, organism-based
Summary of the method: (§1)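 BALB/c mice dosed orally in 0.5% CMC-Na vehicle. Blood was sampled at 2 and 24 h after dosing for proteasome chymotrypsin-like activity.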

[7] = system: Mus musculus; experiment: In vivo inhibition of 20S proteasome chymotrypsin-like activity in Balb/c mouse blood at 30 mg/kg, po measured at 2 to 24 hrs post dose using LLVY-AMC as substrate by fluorescence assay; type: functional, organism-based; summary of the method: as §1
[8] = Clearance in ICR mouse at 5 mg/kg, iv by LC-MS/MS analysis; type: ADME, organism-based; details: in vivo
[9] = Volume of distribution at steady state in ICR mouse at 5 mg/kg, iv by LC-MS/MS analysis; type: ADME, organism-based; details: in vivo, read-out: Vdss
[10] = Half life in ICR mouse at 5 mg/kg, iv by LC-MS/MS analysis; type: ADME, organism-based; details: in vivo
[11] = AUC (0 to t) in ICR mouse at 5 mg/kg, iv after 1 hr by LC-MS/MS analysis; type: ADME, organism-based; design: time < 1 hr, dose 5 mg/kg, route intravenous; details: in vivo
[12] = Cmax in ICR mouse at 25 mg/kg, po via gavage by LC-MS/MS analysis; type: ADME, organism-based; design: dose 25 mg/kg, route oral; details: in vivo
[13] = Tmax in ICR mouse at 25 mg/kg, po via gavage by LC-MS/MS analysis; type: ADME, organism-based; details: in vivo
[14] = AUC (0 to t) in ICR mouse at 25 mg/kg, po via gavage after 1 hr by LC-MS/MS analysis; type: ADME, organism-based; design: time < 1 hr, dose 25 mg/kg, route oral; details: in vivo
[15] = Oral bioavailability in ICR mouse at 25 mg/kg via gavage by LC-MS/MS analysis; type: ADME, organism-based; details: in vivo
[16] = Metabolic stability in mouse liver microsomes assessed as parent compound remaining at 100 uM after 30 mins by LC-MS/MS analysis; type: ADME, Microsome; details: read-out: Stability
Summary of the method: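 After the microsomal incubation, the clear supernatant was analysed by ESI LC-MS. The read-out was the relative peak area of each parent compound.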

Row | Structure (SMILES) | IC50 [1] [nM] | IC50 [2] [nM] | IC50 [3] [nM] | IC50 [4] [nM] | other results
1 | COC[C@@H]1NC(=O)c2ccccc2OCCCCCCOC[C@@H](C(=O)N[C@@H](Cc2ccccc2)C(=O)[C@@]2(C)CO2)NC1=O | 54 | > 100 | 58 | 36 | remaining at 5 min, 100 µM [5]: < 5%; inhibition [6]: Active; inhibition [7]: inactive; clearance [8]: 67.2 mL/min/kg; Vd [9]: 0.62 L/kg; half-life [10]: 9.6 min; AUC(0-t) at 1 h [11]: 1240 ng·h/mL; Cmax [12]: 519 ng/mL; Tmax [13]: 4.8 min; AUC(0-t) at 1 h [14]: 133 ng·h/mL; bioavailability [15]: 2.15%
2 | COC[C@@H]1NC(=O)c2ccccc2OCCCCCOC[C@@H](C(=O)N[C@@H](Cc2ccccc2)C(=O)[C@@]2(C)CO2)NC1=O | 21 | 74 | 29 | 13 | –
3 | COC[C@@H]1NC(=O)c2ccc(Cl)cc2OCCCCCCOC[C@@H](C(=O)N[C@@H](Cc2ccccc2)C(=O)[C@@]2(C)CO2)NC1=O | 100 | > 100 | 43 | 26 | –
4 | COC[C@@H]1NC(=O)c2cccn2CCCCCCOC[C@@H](C(=O)N[C@@H](Cc2ccccc2)C(=O)[C@@]2(C)CO2)NC1=O | 14 | 13 | 4 | 11 | remaining at 5 min, 100 µM [5]: < 5%
5 | COC[C@@H]1NC(=O)c2ccc(F)cc2OCCCCCCOC[C@@H](C(=O)N[C@@H](Cc2ccccc2)C(=O)[C@@]2(C)CO2)NC1=O | 205 | > 100 | 69 | – | –
6 | COC[C@@H]1NC(=O)c2sc(C)nc2OCCCCCCOC[C@@H](C(=O)N[C@@H](Cc2ccccc2)C(=O)[C@@]2(C)CO2)NC1=O | 392 | > 100 | 65 | 36 | –
7 | COC[C@@H]1NC(=O)c2cnn(C)c2OCCCCCCOC[C@@H](C(=O)N[C@@H](Cc2ccccc2)C(=O)[C@@]2(C)CO2)NC1=O | 32 | 20 | 6 | 4 | remaining at 0.5 h, 100 µM [16]: 63%
8 | COC[C@@H]1NC(=O)c2ccccc2OCCCCCCCOC[C@@H](C(=O)N[C@@H](Cc2ccccc2)C(=O)[C@@]2(C)CO2)NC1=O | 63 | > 100 | 78 | 39 | –
9 | COC[C@@H]1NC(=O)c2cc(Cl)ccc2OCCCCCCOC[C@@H](C(=O)N[C@@H](Cc2ccccc2)C(=O)[C@@]2(C)CO2)NC1=O | 436 | – | – | – | remaining at 5 min, 100 µM [5]: < 5%
10 | COC[C@@H]1NC(=O)c2cccc(F)c2OCCCCCCOC[C@@H](C(=O)N[C@@H](Cc2ccccc2)C(=O)[C@@]2(C)CO2)NC1=O | 25 | 10 | 3 | 9 | –
11 | COC[C@@H]1NC(=O)c2ccccc2OCCCCCCC[C@@H](C(=O)N[C@@H](Cc2ccccc2)C(=O)[C@@]2(C)CO2)NC1=O | 14 | 73 | 32 | 66 | –
12 | COC[C@@H]1NC(=O)c2ccc(C)cc2OCCCCCCOC[C@@H](C(=O)N[C@@H](Cc2ccccc2)C(=O)[C@@]2(C)CO2)NC1=O | 162 | > 100 | 53 | – | –
13 | COC[C@@H]1NC(=O)c2cnn(C)c2CCCCCCOC[C@@H](C(=O)N[C@@H](Cc2ccccc2)C(=O)[C@@]2(C)CO2)NC1=O | 20 | 3 | 2 | 3 | remaining at 0.5 h, 100 µM [16]: 48%
14 | COC[C@@H]1NC(=O)c2cccc(c2)OCCCCCCCCOC[C@@H](C(=O)N[C@@H](Cc2ccccc2)C(=O)[C@@]2(C)CO2)NC1=O | 51 | 32 | 11 | – | –
15 | COC[C@@H]1NC(=O)c2ccccc2OCCCCCCCCCOC[C@@H](C(=O)N[C@@H](Cc2ccccc2)C(=O)[C@@]2(C)CO2)NC1=O | 460 | – | – | – | –
16 | COC[C@@H]1NC(=O)c2ccccc2OCCCCCCCCOC[C@@H](C(=O)N[C@@H](Cc2ccccc2)C(=O)[C@@]2(C)CO2)NC1=O | 346 | – | – | – | –
